Measured values from different studies.
Protocols differ between the studies behind these lines.
JAK1 JH2: Tyrosine-protein kinase JAK1, JH2 (JAK1, Homo sapiens, UniProt P23458)
JAK1 JH1: Tyrosine-protein kinase JAK1, JH1 (JAK1, Homo sapiens, UniProt P23458)
JAK1: Tyrosine-protein kinase JAK1 (JAK1, Homo sapiens, UniProt P23458)

| SMILES | target | assay | conditions | remaining binding |
| --- | --- | --- | --- | --- |
| CCC(=O)N[C@H]1CC[C@@H](C(=O)N(C)c2ccc(-c3nc4ccccc4o3)cc2)C1 | JAK1 JH2 | cell-free assay, competition with immobilised ligand | 1 µM | 77% |
| CNC(=O)[C@@H]1CC[C@@H](n2c(-c3ccc4cnccc4c3)nc3ccc(C(=O)NCc4cccc(C(N)=O)c4)cc32)C1 | JAK1 JH1 | binding, competition with immobilised ligand | 1 µM | 88% |
| Cc1cnc(Nc2ccc(C(=O)N3CCC(N4CCCC4)CC3)cc2)nc1-c1cc2ccccc2s1 | JAK1 JH1 | binding, competition with immobilised ligand | 1 µM | 0% |
| CN(C)c1ncc(F)c(-c2cnn3ncccc23)n1 | JAK1 | binding | 1 µM | 89% |
| O=C(O)[C@@H]1[C@@H](Cn2nnc3ccccc3c2=O)CC[C@H]1C(=O)c1ccc(OCCC2CCOCC2)cc1 | JAK1 JH2 | cell-free assay, competition with immobilised ligand | 1 µM | 100% |
| O=C(c1ccc(Nc2ncc(Cl)c(-c3cc4ccccc4s3)n2)cc1)N1CCC(N2CCCC2)CC1 | JAK1 JH1 | binding, competition with immobilised ligand | 1 µM | 9.3% |
| CC1=C(C#N)[C@@H](c2ccc3[nH]nc(C)c3c2)C(C#N)=C(c2ccc(Cl)cc2)N1 | JAK1 JH2 | cell-free assay, competition with immobilised ligand | 1 µM | 38.2% |
| CN1CCN(c2ccc(Nc3nccc(-c4ccccc4)n3)cc2C(F)(F)F)CC1 | JAK1 | binding | 10 µM | 0.45% |
| CN(c1nccc(-c2cnn3ncccc23)n1)C1CC1 | JAK1 | binding | 1 µM | 100% |
| O=C(c1ccc(Nc2nccc(-c3cc4ccccc4s3)n2)cc1)N1CCC(N2CCCC2)CC1 | JAK1 JH2 | binding, competition with immobilised ligand | 1 µM | 3.6% |
| CC1CCCN1c1nccc(-c2cnn3ncccc23)n1 (stereo not shown) | JAK1 | binding | 1 µM | 100% |
| CS(=O)(=O)N1CCCC(NC(=O)[C@H](CCC2CCCCC2)NC(=O)c2ccc(CNC(=O)c3cnc4ccccn34)cc2)C1 (stereo partly shown) | JAK1 JH2 | cell-free assay, competition with immobilised ligand | 0.1 µM | 100% |
| C[C@@H]1CCN(c2nccc(-c3cnn4ncccc34)n2)C1 | JAK1 | binding | 1 µM | 62% |
| CN1CCN(c2cnc3c(C4CCN(C(=O)c5ccc(OC(F)(F)F)cc5N)CC4)ncnc3c2)CC1 | JAK1 JH1 | cell-free assay, competition with immobilised ligand | 1 µM | 100% |
| O=C(Nc1c[nH]nc1C(=O)NC1CCNCC1)c1cc(F)cc(F)c1 | JAK1 JH1 | binding, competition with immobilised ligand | 1 µM | 88% |
| Nc1ncc2c(n1)-c1c([nH]c3ccc(C#CC4CC4)cc13)CCCC2 | JAK1 JH2 | binding, competition with immobilised ligand | 1 µM | 97% |
| CN(CCCC(F)(F)F)c1nccc(-c2cnn3ncccc23)n1 | JAK1 JH1 | cell-free assay, competition with immobilised ligand | 1 µM | 100% |
| c1ccc(N2CCN(Cc3nc4ccccc4[nH]3)CC2)nc1 | JAK1 JH2 | binding, competition with immobilised ligand | 1 µM | 76% |
| CCN1CCN(Cc2ccc(C(=O)Nc3ccc(C)c(Oc4ccc5c(c4)CC(=O)N5)c3)cc2C(F)(F)F)CC1 | JAK1 JH1 | binding, competition with immobilised ligand | 1 µM | 76% |
